Source: ChEMBL document CHEMBL1125520, “Improved brain delivery of AZT using a glycosyl phosphotriester prodrug” (1992)

How the values were obtained:
Mus musculus [1] = organism: Mus musculus; assay: In Vitro detection by Gray and Whittaker method for % of internalization by comparing with external nucleoside of 2000 nM/g; assay type: functional
Procedure, shortened: (§1)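 Crude synaptosomes from three mouse brains were prepared by Gray–Whittaker homogenization in 10% sucrose buffered with 5 mM Tris-HCl, pH 7.4. The 7000g pellet was resuspended and incubated with each nucleoside at 3 mM for 15 min at 37 °C, stopped by cold 10-fold dilution and washed twice. Internal nucleoside was extracted in acetonitrile–water (3:1) and measured by HPLC.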

Mus musculus [2] = organism: Mus musculus; assay: Concentration of external nucleoside in mouse brain; assay type: functional
Procedure, shortened: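 Male Swiss mice (6 weeks, 18–20 g) dosed by oral gavage in saline vehicle at 20 mg/kg AZT or molar equivalent (3 mM, 1.5 µmol/mouse). Brains taken 0.5–48 h post-dose, homogenized in acetonitrile–water 3:1, centrifuged, lyophilized and filtered. Analysed by column-switching C18 HPLC with diode-array detection against spiked standards and vehicle controls. Three mice per time point, triplicates; not recovery-corrected.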

Mus musculus [3] = organism: Mus musculus; assay: In Vitro detection by Gray and Whittaker method for the total internal nucleoside; assay type: functional; procedure, shortened: as §1
Mus musculus [4] = assay: In Vivo detection in Mice plasma after oral administration of 20 mg/kg detected in the form of AZT after 8 hr; assay type: functional, organism-based; set-up: dose 20 mg/kg
Mus musculus [5] = assay: In Vivo detection in Mice plasma after oral administration of 20 mg/kg detected in the form of AZT 5`-P after 0.5 hr; assay type: functional, organism-based; set-up: dose 20 mg/kg
Mus musculus [6] = assay: In Vivo detection in Mice plasma after oral administration of 20 mg/kg detected in the form of AZT 5`-P after 24 hr; assay type: functional, organism-based; set-up: dose 20 mg/kg
Mus musculus [7] = assay: In Vivo detection in Mice plasma after oral administration of 20 mg/kg detected in the form of AZT 5`-P after 2 hr; assay type: functional, organism-based; set-up: dose 20 mg/kg
Mus musculus [8] = assay: In Vivo detection in Mice plasma after oral administration of 20 mg/kg detected in the form of AZT 5`-P after 48 hr; assay type: functional, organism-based; set-up: dose 20 mg/kg
Mus musculus [9] = assay: In Vivo detection in Mice plasma after oral administration of 20 mg/kg detected in the form of AZT 5`-P after 4 hr; assay type: functional, organism-based; set-up: dose 20 mg/kg
Mus musculus [10] = assay: In Vivo detection in Mice plasma after oral administration of 20 mg/kg detected in the form of AZT 5`-P after 8 hr; assay type: functional, organism-based; set-up: dose 20 mg/kg
Mus musculus [11] = assay: In Vivo detection in Mice plasma after oral administration of 20 mg/kg detected in the form of AZT after 0.5 hr; assay type: functional, organism-based; set-up: dose 20 mg/kg
Mus musculus [12] = assay: In Vivo detection in Mice plasma after oral administration of 20 mg/kg detected in the form of AZT after 1 hr; assay type: functional, organism-based; set-up: dose 20 mg/kg
Mus musculus [13] = assay: In Vivo detection in Mice plasma after oral administration of 20 mg/kg detected in the form of AZT after 24 hr; assay type: functional, organism-based; set-up: dose 20 mg/kg
Mus musculus [14] = assay: In Vivo detection in Mice plasma after oral administration of 20 mg/kg detected in the form of AZT after 2 hr; assay type: functional, organism-based; set-up: dose 20 mg/kg
Mus musculus [15] = assay: In Vivo detection in Mice plasma after oral administration of 20 mg/kg detected in the form of AZT after 48 hr; assay type: functional, organism-based; set-up: dose 20 mg/kg
Mus musculus [16] = assay: In Vivo detection in Mice plasma after oral administration of 20 mg/kg detected in the form of AZT after 4 hr; assay type: functional, organism-based; set-up: dose 20 mg/kg
Mus musculus [17] = assay: In Vivo detection of total AZT in Mice plasma after oral administration of 20 mg/kg after 0.5 hr; assay type: functional, organism-based; set-up: dose 20 mg/kg
Procedure, shortened: (§2)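 Male Swiss mice (18–20 g, six weeks old) given the test substance or vehicle ([…]) by gavage as a 3 mM solution (1.5 µmol/mouse). Aortic blood was collected into heparinized tubes at 0.5–48 h and centrifuged at 13000g for 10 min. Plasma was stored at -22 °C and analysed by HPLC. Three mice were used per time point, in triplicate. Values were not corrected for recovery.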

Mus musculus [18] = assay: In Vivo detection of total AZT in Mice plasma after oral administration of 20 mg/kg after 1 hr; assay type: functional, organism-based; set-up: dose 20 mg/kg; procedure, shortened: as §2
Mus musculus [19] = assay: In Vivo detection of total AZT in Mice plasma after oral administration of 20 mg/kg after 24 hr; assay type: functional, organism-based; set-up: dose 20 mg/kg; procedure, shortened: as §2
Mus musculus [20] = assay: In Vivo detection of total AZT in Mice plasma after oral administration of 20 mg/kg after 2 hr; assay type: functional, organism-based; set-up: dose 20 mg/kg; procedure, shortened: as §2
Mus musculus [21] = assay: In Vivo detection of total AZT in Mice plasma after oral administration of 20 mg/kg after 48 hr; assay type: functional, organism-based; set-up: dose 20 mg/kg; procedure, shortened: as §2
Mus musculus [22] = assay: In Vivo detection of total AZT in Mice plasma after oral administration of 20 mg/kg after 4 hr; assay type: functional, organism-based; set-up: dose 20 mg/kg; procedure, shortened: as §2
Mus musculus [23] = assay: In Vivo detection of total AZT in Mice plasma after oral administration of 20 mg/kg after 8 hr; assay type: functional, organism-based; set-up: dose 20 mg/kg; procedure, shortened: as §2
Mus musculus [24] = assay: In Vivo detection in Mice plasma after oral administration of 20 mg/kg detected in the form of AZT 5`-P after 1 hr; assay type: functional, organism-based; set-up: dose 20 mg/kg

For `Cc1cn([C@H]2C[C@H](N=[N+]=[N-])[C@@H](COP(=O)(O)O)O2)c(=O)[nH]c1=O` [AZIDOTHYMIDINE MONOPHOSPHATE], the Internalisation (Mus musculus [1]) was 0.06%, the External nucleoside (Mus musculus [2]) was 2000 nM/g and the Brain content (Mus musculus [3]) was 1.1 nM/g.

`Cc1cn([C@H]2C[C@H](N=[N+]=[N-])[C@@H](CO)O2)c(=O)[nH]c1=O` [ZIDOVUDINE] gave an Internalisation (Mus musculus [1]) of 0.03%, a Plasma content (Mus musculus [4]) of 0 nM ml-1 and a Plasma content (Mus musculus [5]) of 21.7 nM ml-1. It also gave a Plasma content (Mus musculus [6]) of 0 nM ml-1, a Plasma content (Mus musculus [7]) of 13.1 nM ml-1 and a Plasma content (Mus musculus [8]) of 0 nM ml-1. For the same compound, the Plasma content (Mus musculus [9]) was 0 nM ml-1, the Plasma content (Mus musculus [10]) was 0 nM ml-1 and the Plasma content (Mus musculus [11]) was 26.6 nM ml-1. It also gave a Plasma content (Mus musculus [12]) of 15.7 nM ml-1, a Plasma content (Mus musculus [13]) of 0 nM ml-1 and a Plasma content (Mus musculus [14]) of 6 nM ml-1. It also gave a Plasma content (Mus musculus [15]) of 0 nM ml-1, a Plasma content (Mus musculus [16]) of 4.4 nM ml-1 and a Plasma content (Mus musculus [17]) of 48.3 nM ml-1. For the same compound, the Plasma content (Mus musculus [18]) was 43.2 nM ml-1, the Plasma content (Mus musculus [19]) was 0 nM ml-1 and the Plasma content (Mus musculus [20]) was 19.1 nM ml-1. For the same compound, the Plasma content (Mus musculus [21]) was 0 nM ml-1, the Plasma content (Mus musculus [22]) was 4.4 nM ml-1 and the Plasma content (Mus musculus [23]) was 0 nM ml-1. It also gave a Plasma content (Mus musculus [24]) of 27.5 nM ml-1.
